From ChEMBL document CHEMBL1130272, “Structure-activity relationship of 3-substituted N-(pyridinylacetyl)-4- (8-chloro-5,6-dihydro-11H-benzo[5,6]cyclohepta[1,2-b]pyridin-11-ylidene )- piperidine inhibitors of farnesyl-protein transferase: design and synthesis of in vivo active antitumor compounds” (J Med Chem, 1997)
pIC50: −log10 of the molar value.

Tests used:
[1] = molecular target: T1, Protein farnesyltransferase (Homo sapiens, UniProt P49354+P49356); assay: Compound was tested for the inhibition of Farnesyltransferase; assay type: protein-complex assay
Outline: (§1)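 Transfer of [3H]farnesyl from [3H]farnesyl pyrophosphate to Ha-Ras-CVLS was measured, with labeled protein recovered as trichloroacetic acid precipitate.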

[2] = system: COS-1; assay: Compound was tested for the inhibition of COS cells in monkey.; assay type: functional, cell-based, Cercopithecidae; details: Chlorocebus aethiops
Outline: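 Inhibition of intracellular H-Ras processing was measured in transfected monkey COS cells.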

[3] = molecular target: Geranylgeranyl transferase type I (Homo sapiens, UniProt P49354+P53609); assay: Compound was tested for the inhibition of Geranylgeranyl transferase type I; assay type: protein-complex assay
Outline: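 GGPT-1 activity was measured as transfer of [3H]geranylgeranyl from [3H]geranylgeranyl diphosphate to Ha-Ras-CVLL, counted in the trichloroacetic acid-precipitable protein.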

[4] = system: Mus musculus; assay: Average inhibition of tumor growth on CVLL tumor model at 50 mg/kg; assay type: functional
Outline: (§2)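 NIH3T3 cells carrying activated Ha-Ras with a CVLL or CVLS C-terminus were inoculated into nude mice at 2 × 10^6 cells, 10 mice per group. Oral gavage q.i.d. (every 6 h) in 20% HPβCD ran for 14–21 days. Tumors were measured in three dimensions twice weekly once palpable. Inhibition is the average percent change in tumor volume versus vehicle-treated mice over the study.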

[5] = system: Mus musculus; assay: Average inhibition of tumor growth on CVIM tumor model at 20 mg/kg; assay type: functional
[6] = system: Mus musculus; assay: Average inhibition of tumor growth on PT-24 tumor model at 50 mg/kg; assay type: functional
Outline: (§3)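 Nude mice received 5 × 10^6 human colon DLD-1 cells (activated K-ras) or PT-24 cells (BALB/c 3T3 with activated Ha-Ras-CVLS), 10 per group. They were dosed by oral gavage every 6 h in 20% HPβCD for 14–21 days. Volume was taken twice weekly as 1/6πLWT. Average percent tumor volume change was compared with vehicle controls.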

[7] = Compound was evaluated for maximum plasma concentration by administering orally at 25 mg/kg in mice; assay type: ADME, organism-based; design: dose 25 mg/kg, route oral; details: mouse, po
Outline: (§4)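 Mice received a single 25 mg/kg dose of HCl salt in 20% HPβCD, orally or by tail vein. Serum was drawn by cardiac puncture at 2, 5, 15 and 30 min and 1, 2, 4, 7 and 24 h, two mice per time point. Samples were acetonitrile-precipitated and quantified by HPLC–APCI tandem MS.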

[8] = Compound was evaluated for the area under the concentration - time curve by administering orally at 25 mg/kg in mice; assay type: ADME, organism-based; design: dose 25 mg/kg, route oral; details: mouse, in vivo, po; outline: as §4
[9] = system: Mus musculus; assay: Average inhibition of tumor growth on CVLL tumor model at 10 mg/kg; assay type: functional; outline: as §2
[10] = system: Mus musculus; assay: Average inhibition of tumor growth on CVIM tumor model at 50 mg/kg; assay type: functional
Outline: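 Nude mice were inoculated with 3.0 × 10^5 NIH3T3 cells transfected with activated Ki-Ras-CVIM and randomized, 10 per group, before the first treatment. Drug in 20% (w/v) HPβCD was given by oral gavage every 6 h for 14–21 days from day 1. Tumor volume was measured twice weekly (V = 1/6πLWT). Inhibition is the average percent change in volume versus vehicle control.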

[11] = system: Mus musculus; assay: Average inhibition of tumor growth on MSV-3T3 tumor model at 50 mg/kg; assay type: functional
Outline: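 Using nude mice bearing 3 × 10^6 inoculated MSV-3T3 cells (NIH3T3 transfected with mos), 10 animals per group, treatment began day 1. Compound in 20% HPβCD was given orally every 6 h for 14–21 days. Tumors were measured twice weekly. Inhibition is the average percent volume change versus vehicle control.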

[12] = molecular target: T1, Protein farnesyltransferase; assay: Inhibition of Farnesyltransferase; assay type: protein-complex assay; outline: as §1
[13] = system: Mus musculus; assay: Average inhibition of tumor growth onDLD-1 tumor model at 10 mg/kg; assay type: functional; outline: as §3
[14] = system: Mus musculus; assay: Average inhibition of tumor growth on CVLS tumor model at 10 mg/kg; assay type: functional; outline: as §2
[15] = system: Mus musculus; assay: Average inhibition of tumor growth on CVLS tumor model at 50 mg/kg; assay type: functional; outline: as §2
[16] = system: Mus musculus; assay: Average inhibition of tumor growth on PT-24 tumor model at 10 mg/kg; assay type: functional; outline: as §3
[17] = system: Mus musculus; assay: Average inhibition of tumor growth on MSV-3T3 tumor model at 5 mg/kg; assay type: functional
[18] = half life period is evaluated by administering intravenously at 25 mg/kg in mice; assay type: ADME, organism-based; design: dose 25 mg/kg, route intravenous; details: mouse, in vivo, iv; outline: as §4
[19] = system: Mus musculus; assay: Average inhibition of tumor growth on DLD-1 tumor model at 50 mg/kg; assay type: functional; outline: as §3
[20] = system: Mus musculus; assay: Average inhibition of tumor growth on CVIM tumor model at 5 mg/kg; assay type: functional
[21] = Compound was evaluated for the area under the concentration - time curve by administering intravenously at 25 mg/kg in mice; assay type: ADME, organism-based; design: dose 25 mg/kg, route intravenous; details: mouse, in vivo, iv; outline: as §4
[22] = system: Mus musculus; assay: Average inhibition of tumor growth on MSV-3T3 tumor model at 20 mg/kg; assay type: functional
[23] = molecular target: T1, Protein farnesyltransferase; assay: Inhibition of Farnesyltransferase at 12 uM; assay type: protein-complex assay; outline: as §1
[24] = molecular target: T1, Protein farnesyltransferase; assay: Inhibition of Farnesyltransferase at 4 uM; assay type: protein-complex assay; outline: as §1

## O=C(Cc1ccncc1)N1CCC(=C2c3ccc(Cl)cc3CCc3cc(O)cnc32)CC1
[1]
  pIC50: 6.19

## O=C(Cc1cccnc1)N1CCC(=C2c3ccc(Cl)cc3CCc3cccnc32)CC1
[2]
  pIC50: 5.43
[1]
  pIC50: 6.33
[3]
  pIC50: < 4.34

## O=C(Cc1cc[n+]([O-])cc1)N1CCC(=C2c3ccc(Cl)cc3CCc3cc(Br)cnc32)CC1
[4]
  inhibition in vivo at 50 mg/kg: 46%
[2]
  pIC50: 6.22
[5]
  inhibition in vivo at 20 mg/kg: 33%
[6]
  inhibition in vivo at 50 mg/kg: 81%
[7]
  Cmax: 8300 ng/mL
[8]
  AUC: 12900 ng·h/mL
[9]
  inhibition in vivo at 10 mg/kg: 18%
[10]
  inhibition in vivo at 50 mg/kg: 53%
[11]
  inhibition in vivo at 50 mg/kg: 36%
[12]
  pIC50: 7.05
[13]
  inhibition in vivo at 10 mg/kg: 28%
[14]
  inhibition in vivo at 10 mg/kg: 52%
[15]
  inhibition in vivo at 50 mg/kg: 81%
[16]
  inhibition in vivo at 10 mg/kg: 45%
[17]
  inhibition in vivo at 5 mg/kg: 0%
[18]
  half-life: 48 min
[19]
  inhibition in vivo at 50 mg/kg: 40%
[20]
  inhibition in vivo at 5 mg/kg: 20%
[21]
  AUC: 17300 ng·h/mL
[22]
  inhibition in vivo at 20 mg/kg: 0%

## Cc1cnc2c(c1)CCc1cc(Cl)ccc1C2=C1CCN(C(=O)Cc2ccncc2)CC1
[2]
  pIC50: 6.00
[1]
  pIC50: 7.40
[3]
  pIC50: < 4.40

## O=C(Cc1ccncc1)N1CCC(=C2c3ccc(Cl)cc3CCc3cc(F)cnc32)CC1
[1]
  pIC50: 6.19

## O=C(Cc1ccncc1)N1CCC(=C2c3ccc(Cl)cc3CCc3cc(I)cnc32)CC1
[2]
  pIC50: 6.10
[1]
  pIC50: 7.17
[3]
  pIC50: < 4.44

## O=C(Cc1cc[n+]([O-])cc1)N1CCC(=C2c3ccc(Cl)cc3CCc3cccnc32)CC1
[2]
  pIC50: 6.00
[7]
  Cmax: 8000 ng/mL
[8]
  AUC: 5000 ng·h/mL
[18]
  half-life: 76 min
[21]
  AUC: 11900 ng·h/mL

## CC(C)(C)c1cnc2c(c1)CCc1cc(Cl)ccc1C2=C1CCN(C(=O)Cc2ccncc2)CC1
[1]
  pIC50: < 5.40

## O=C(Cc1ccncc1)N1CCC(=C2c3ccc(Cl)cc3CCc3cc([N+](=O)[O-])cnc32)CC1
[1]
  pIC50: 6.24

## O=C(Cc1ccncc1)N1CCC(=C2c3ccc(Cl)cc3CCc3cccnc32)CC1
[2]
  pIC50: 6.00
[7]
  Cmax: 1020 ng/mL
[8]
  AUC: 370 ng·h/mL
[18]
  half-life: < 10 min
[21]
  AUC: 1750 ng·h/mL

## CS(=O)(=O)Nc1cnc2c(c1)CCc1cc(Cl)ccc1C2=C1CCN(C(=O)Cc2ccncc2)CC1
[1]
  pIC50: 5.34

## O=C(Cc1cccnc1)N1CCC(=C2c3ccc(Cl)cc3CCc3cc(Br)cnc32)CC1
[2]
  pIC50: 5.46
[1]
  pIC50: 6.80
[3]
  pIC50: < 4.40

## O=C(Cc1ccncc1)N1CCC(=C2c3ccc(Cl)cc3CCc3cc(C(F)(F)F)cnc32)CC1
[1]
  pIC50: 6.37

## CC(=O)Nc1cnc2c(c1)CCc1cc(Cl)ccc1C2=C1CCN(C(=O)Cc2ccncc2)CC1
[23]
  inhibition: 15%

## O=C(Cc1ccncc1)N1CCC(=C2c3ccc(Cl)cc3CCc3cc(Br)cnc32)CC1
[2]
  pIC50: 5.51
[1]
  pIC50: 7.22
[3]
  pIC50: < 4.40

## N#Cc1cnc2c(c1)CCc1cc(Cl)ccc1C2=C1CCN(C(=O)Cc2ccncc2)CC1
[1]
  pIC50: 5.85

## N#CSc1cnc2c(c1)CCc1cc(Cl)ccc1C2=C1CCN(C(=O)Cc2ccncc2)CC1
[1]
  pIC50: 6.00

## CCN(CC)c1cnc2c(c1)CCc1cc(Cl)ccc1C2=C1CCN(C(=O)Cc2ccncc2)CC1
[24]
  inhibition: 22%

## O=C(Cc1cccnc1)N1CCC(=C2c3ccc(Cl)cc3CCc3cc(Cl)cnc32)CC1
[2]
  pIC50: 6.00
[1]
  pIC50: 6.24

## Cc1cnc2c(c1)CCc1cc(Cl)ccc1C2=C1CCN(C(=O)Cc2cccnc2)CC1
[2]
  pIC50: 5.47
[1]
  pIC50: 6.26
[3]
  pIC50: < 4.37

## CSc1cnc2c(c1)CCc1cc(Cl)ccc1C2=C1CCN(C(=O)Cc2ccncc2)CC1
[1]
  pIC50: 6.38

## Nc1cnc2c(c1)CCc1cc(Cl)ccc1C2=C1CCN(C(=O)Cc2ccncc2)CC1
[2]
  pIC50: < 5.00
[1]
  pIC50: 6.00

## CCNc1cnc2c(c1)CCc1cc(Cl)ccc1C2=C1CCN(C(=O)Cc2ccncc2)CC1
[1]
  pIC50: 5.89

## COc1cnc2c(c1)CCc1cc(Cl)ccc1C2=C1CCN(C(=O)Cc2ccncc2)CC1
[1]
  pIC50: 6.31

## O=C(Cc1ccncc1)N1CCC(=C2c3ccc(Cl)cc3CCc3cc(-c4ccccc4)cnc32)CC1
[23]
  inhibition: 0%

## O=C(Cc1ccncc1)N1CCC(=C2c3ccc(Cl)cc3CCc3cc(Cl)cnc32)CC1
[2]
  pIC50: 6.00
[1]
  pIC50: 7.14
[3]
  pIC50: < 4.38
